Results published in ChEMBL document CHEMBL4130342, “New semi-synthetic analogs of oleuropein show improved anticancer activity in vitro and in vivo” (Eur J Med Chem, 2017).

How the values were obtained:
MCF7 = test: Antiproliferative activity against human MCF7 cells after 72 hrs by MTT reduction assay; format: functional, cell-based; conditions: MCF7, 72 h
Method in brief: (§1)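 MTT reduction assay; adherent lines left to adhere overnight, suspension lines (HL-60, K562) seeded on the day. […] Incubation was 72 h at 37°C, with MTT added for the last 4 h. OD read at 545 nm (reference 690 nm). IC50 from 100(A0-A)/A0=50; means ± SD of 3 independent experiments.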

PBMC [1] = test: Induction of apoptosis in human PBMC assessed as necrotic cells at 300 ug/ml after 24 hrs by propidium iodide staining-based flow cytometric method (reference value: 1%); format: cell-based
HL-60 = test: Antiproliferative activity against human HL60 cells after 72 hrs by MTT reduction assay; format: functional, cell-based; conditions: HL-60, 72 h; method in brief: as §1
PBMC [2] = test: Induction of apoptosis in human PBMC assessed as early apoptotic cells at 150 ug/ml after 24 hrs by propidium iodide staining-based flow cytometric method (reference value: 0.1%); format: cell-based
PBMC [3] = test: Induction of apoptosis in human PBMC assessed as necrotic cells at 150 ug/ml after 24 hrs by propidium iodide staining-based flow cytometric method (reference value: 1%); format: cell-based
PBMC [4] = test: Induction of apoptosis in human PBMC assessed as early apoptotic cells at 300 ug/ml after 24 hrs by propidium iodide staining-based flow cytometric method (reference value: 0.1%); format: cell-based
PBMC [5] = test: Induction of apoptosis in human PBMC assessed as late apoptotic cells at 300 ug/ml after 24 hrs by propidium iodide staining-based flow cytometric method (reference value: 0.6%); format: cell-based
PBMC [6] = test: Induction of apoptosis in human PBMC assessed as necrotic cells at 400 ug/ml after 24 hrs by propidium iodide staining-based flow cytometric method (reference value: 1%); format: cell-based
PBMC [7] = test: Induction of apoptosis in human PBMC assessed as late apoptotic cells at 500 ug/ml after 24 hrs by propidium iodide staining-based flow cytometric method (reference value: 0.6%); format: cell-based
PBMC [8] = test: Induction of apoptosis in human PBMC assessed as necrotic cells at 500 ug/ml after 24 hrs by propidium iodide staining-based flow cytometric method (reference value: 1%); format: cell-based
PBMC [9] = test: Induction of apoptosis in human PBMC assessed as early apoptotic cells at 600 ug/ml after 24 hrs by propidium iodide staining-based flow cytometric method (reference value: 0.1%); format: cell-based
PBMC [10] = test: Induction of apoptosis in human PBMC assessed as late apoptotic cells at 600 ug/ml after 24 hrs by propidium iodide staining-based flow cytometric method (reference value: 0.6%); format: cell-based
PBMC [11] = test: Induction of apoptosis in human PBMC assessed as necrotic cells at 600 ug/ml after 24 hrs by propidium iodide staining-based flow cytometric method (reference value: 1%); format: cell-based
B16-F1 [12] = test: Antiproliferative activity against mouse B16-F1 cells after 72 hrs by MTT reduction assay; format: functional, cell-based; conditions: B16-F1, 72 h; method in brief: as §1
B16-F1 [13] = test: Induction of apoptosis in mouse B16-F1 cells assessed as early apoptotic cells at 283.90 uM after 24 hrs by propidium iodide staining-based flow cytometric method (reference value: 0.5%); format: functional
B16-F1 [14] = test: Induction of apoptosis in mouse B16-F1 cells assessed as late apoptotic cells at 283.90 uM after 24 hrs by propidium iodide staining-based flow cytometric method (reference value: 0.9%); format: functional
B16-F1 [15] = test: Induction of apoptosis in mouse B16-F1 cells assessed as necrotic cells at 283.90 uM after 24 hrs by propidium iodide staining-based flow cytometric method (reference value: 0.4%); format: functional
B16-F1 [16] = test: Induction of apoptosis in mouse B16-F1 cells assessed as early apoptotic cells at 283.90 uM after 48 hrs by propidium iodide staining-based flow cytometric method (reference value: 0.2%); format: functional
B16-F1 [17] = test: Induction of apoptosis in mouse B16-F1 cells assessed as necrotic cells at 283.90 uM after 48 hrs by propidium iodide staining-based flow cytometric method (reference value: 1%); format: functional
B16-F1 [18] = test: Induction of apoptosis in mouse B16-F1 cells assessed as late apoptotic cells at 283.90 uM after 72 hrs by propidium iodide staining-based flow cytometric method (reference value: 1.4%); format: functional
B16-F1 [19] = test: Antitumor activity against mouse B16-F1 cells allografted in C57BL/6 mouse assessed as tumor volume at 600 ug, ip administered every other day up to day 29 measured on day 29 post last dose (reference value: 2.83 cm'3); format: functional
Method in brief: (§2)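 Male C57BL/6 mice, 6-8 weeks old, received 10^5 B16.F1 cells sc in the right flank on day 0. From day 11 (palpable tumors), 5 mice/group were randomized and given ip doses in 200 µL PBS every other day, 8 doses in total, up to day 29. Control group received PBS. Tumors were measured by caliper every two days; volume = 1/2(length × width²).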

B16-F1 [20] = test: Antitumor activity against mouse B16-F1 cells allografted in C57BL/6 mouse assessed as tumor volume at 300 ug, ip administered every other day up to day 29 measured on day 29 post last dose (reference value: 2.83 cm'3); format: functional; method in brief: as §2
B16-F1 [21] = test: Antitumor activity against mouse B16-F1 cells allografted in ip dosed C57BL/6 mouse assessed as tumor growth inhibition administered every other day up to day 29 measured on day 29 post last dose; format: functional, organism-based; method in brief: as §2
Mus musculus [22] = test: Toxicity in C57BL/6 mouse allografted with mouse B16-F1 cells assessed as effect on mouse survival at 600 ug, ip administered every other day up to day 29; format: organism-based; conditions: in vivo
Method in brief: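 Male C57BL/6 mice (6-8 wk) were injected sc with 10⁵ B16.F1 cells on day 0. From day 11 they received ip doses in 200 µL PBS every other day, 8 doses in total, with PBS controls. Tumors were caliper-measured every two days and the animals monitored to day 29 for signs of toxicity. Groups of 5.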

Mus musculus [23] = test: (§3) In vivo induction of tumor-reactive immune response in C57BL/6 mouse allografted with mouse B16-F1 cells assessed as splenocyte-mediated NK-sensitive mouse YAC-1 cell lysis at 600 ug, ip administered every other day up to day 29 measured on day 29 post last dose by flow cytometric method (reference value: 1.2 to 1.7); format: functional
Method in brief: (§4)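 Male C57BL/6 mice (6-8 wk) were injected sc in the right flank with 10⁵ B16.F1 cells in PBS on day 0. From day 11, when tumors were palpable, they received ip doses in 200 µL PBS every other day (8 doses; 5 mice/group). On day 29, splenocytes were co-cultured unstimulated with targets at E:T 100:1 for 6 h at 37°C. CD107a/b MFI was read by flow cytometry, 2 mice/group tested individually.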

Mus musculus [24] = test: as §3, with “syngeneic” for “NK-sensitive”, “B16-F1” for “YAC-1”, “3.3” for “1.2”, “3.9)” for “1.7)”; format: functional; method in brief: as §4
Mus musculus [25] = test: as §3, with “syngeneic” for “NK-sensitive”, “B16-F1” for “YAC-1”, “300” for “600”, “3.3” for “1.2”, “3.9)” for “1.7)”; format: functional; method in brief: as §4
Mus musculus [26] = test: as §3, with “splenocyte-mediated” for “splenocyte-mediated NK-sensitive”, “WEHI 164” for “YAC-1”, “1.6)” for “1.7)”; format: functional; method in brief: as §4
Mus musculus [27] = test: as §3, with “splenocyte-mediated” for “splenocyte-mediated NK-sensitive”, “WEHI 164” for “YAC-1”, “300” for “600”, “1.6)” for “1.7)”; format: functional; method in brief: as §4

## C/C=C1/[C@H](O[C@@H]2O[C@H](CO)[C@@H](O)[C@H](O)[C@H]2O)OC=C(C(=O)OC)[C@H]1CC(=O)OCCc1ccc(O)c(O)c1 [OLEUROPEIN]
MCF7
  IC50: 162 to 170 µM
PBMC [1]
  Activity: 3.9%
HL-60
  IC50: 54.3 µM
PBMC [2]
  Activity: 0.8%
PBMC [3]
  Activity: 2.5%
PBMC [4]
  Activity: 1.2%
PBMC [5]
  Activity: 1.9%
PBMC [6]
  Activity: 4.3%
PBMC [7]
  Activity: 6.3%
PBMC [8]
  Activity: 10.3%
PBMC [9]
  Activity: 6.5%
PBMC [10]
  Activity: 12.4%
PBMC [11]
  Activity: 16.4%
B16-F1 [12]
  IC50: 284 µM
B16-F1 [13]
  Activity: 9.3%
B16-F1 [14]
  Activity: 6.9%
B16-F1 [15]
  Activity: 2.1%
B16-F1 [16]
  Activity: 13.6%
B16-F1 [17]
  Activity: 4.2%
B16-F1 [18]
  Activity: 15.5%
B16-F1 [19]
  Activity: 2.33 cm3
B16-F1 [20]
  Activity: 2.41 cm3
B16-F1 [21]
  TGI: Dose-dependent effect
Mus musculus [22]
  Activity: Non-Toxic
Mus musculus [23]
  Flu intensity: 2.9 - 3.3
Mus musculus [24]
  Flu intensity: 6.6 - 7.5
Mus musculus [25]
  Flu intensity: 3.2 - 3.9
Mus musculus [26]
  Flu intensity: 2.5 - 2.7
Mus musculus [27]
  Flu intensity: 1.1 - 1.3
